STAT3 blocker: STAT3 signaling inhibition; hit rate 0.89% among 190,000; U3A cells, IL-6 STAT3-luciferase reporter, luminescence; host cell line lacks STAT1; AID 862; inhibition, % at 5.5 µM;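 active = inhibition above the mean inhibition across all screened compounds plus 3 SD, cut at about 44% in these data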;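 note: 0% = DMSO only wells and 100% = 100 µM nifuroxazide control wells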
STAT3 activator: STAT3 signaling activation; U3A cells, IL-6 STAT3-luciferase reporter, luminescence; 100% = signal with IL-6 EC80 alone; activation (% of control), % at 5.6 µM; hit rate 0.91% among 190,000; AID 871;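 active = activation above the screen-wide mean of compound activation plus 3 SD, cut at about 130% in these data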;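 note: 0% = background luminescence of wells with medium and substrate only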
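Assay system – human STAT1-deficient U3A cells with stable STAT3-luciferase reporter · Also added – IL-6 (33 ng/mL) · Schedule – compound 1 h, then IL-6 6 h at 37 °C · Technique – reporter luminescence signal · Evaluation – % activation versus median of IL-6-stimulated wells · Benchmarks – IL-6-only wells as 100% reference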
FLuc act counter: affects firefly luciferase, flagging false hits in luciferase stimulation screens; P08659; AID 1027; activation factor at 10 µM; 200,000 tested, under 10 active; ATPlite luciferase biochemical, luminescence, 10 min; 0 = ATP-free wells, 1 = DMSO control;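 active = luciferase activation factor, scaled between plate controls, of at least 2 with compound at 10 µM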
Target sequence (P08659 whole entry, looked up): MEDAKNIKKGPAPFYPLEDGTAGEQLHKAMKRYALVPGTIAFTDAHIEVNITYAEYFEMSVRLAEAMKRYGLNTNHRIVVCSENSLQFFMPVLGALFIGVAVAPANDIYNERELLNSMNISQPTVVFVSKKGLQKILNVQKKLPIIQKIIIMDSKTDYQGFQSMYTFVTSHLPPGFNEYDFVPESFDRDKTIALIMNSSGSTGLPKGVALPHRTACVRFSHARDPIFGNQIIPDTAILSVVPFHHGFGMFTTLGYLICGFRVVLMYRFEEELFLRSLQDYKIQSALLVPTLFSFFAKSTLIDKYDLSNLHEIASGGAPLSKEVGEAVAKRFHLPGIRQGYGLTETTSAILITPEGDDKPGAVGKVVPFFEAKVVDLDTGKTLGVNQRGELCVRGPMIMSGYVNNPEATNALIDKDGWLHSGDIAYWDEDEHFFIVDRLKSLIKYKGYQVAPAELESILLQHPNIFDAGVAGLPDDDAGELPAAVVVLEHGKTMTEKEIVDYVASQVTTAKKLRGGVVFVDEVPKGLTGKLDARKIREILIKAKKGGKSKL
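assay system = Luciferase/luciferin detection reagent, cell-free biochemical luciferase assay | also added = ATP substrate | times = 10 min post-reagent at room temperature | measured by = luminescence from luciferase reaction | measure = luciferase activation, seen as luminescence increase over controls | benchmarks = low control with PBS replacing ATP, high control enzyme plus ATP without compound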
STAT1 inh: STAT1 signaling inhibition | NIH 3T3 STAT1-luciferase reporter, IFN-gamma, luminescence | inhibition, % at 5.5 µM | hit rate 0.35% among 200,000;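 active = inhibition above a set limit, the mean inhibition across all tested compounds plus 3 SD, cut at about 34% in these data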;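 note: 0% = IFN-gamma with DMSO and 100% = IFN-gamma with 300 µM nifuroxazide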
STAT1 activator: activators of IFN-gamma induced STAT1 signaling. NIH 3T3 STAT1-luciferase reporter, luminescence; 100% = IFN-gamma alone, no compound. activation (% of control), % at 5.5 µM. hit rate 2.6% among 200,000;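 active = activation above the screen-wide mean activation plus 3 SD, cut at about 130% in these data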;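 note: raw ratio to IFN-gamma control signal so 100% means no change and 0% no light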
FLuc inhib CS: Photinus pyralis luciferase inhibition counter-screen; P08659; ATPLite firefly luciferase biochemical luminescence, 10 min; inhibition, % at 10 µM; hit rate 1.5% among 200,000; AID 1006;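 active = inhibition above about 50% when tested at 10 µM, limit read from the data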
STAT1 activ conf: confirmation of STAT1 signaling activators | activation (% of control), % at 5.7 µM | shares compounds with STAT1 activator | NIH 3T3 STAT1-luciferase reporter, IFN-gamma potentiation, luminescence; 100% = IFN-gamma EC80 alone, no compound | AID 1262 | hit rate 97% among 1,200;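 active = activation above a set limit carried over from the earlier primary STAT1 screen, cut at about 140% in these data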;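 note: simple ratio to median IFN-gamma plus DMSO wells so 0% means no light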
NFkB act: activates NF-kappaB, counter-screen to STAT1 activators | shares compounds with STAT1 activator | HEK293T NF-kB luciferase reporter, TNF-alpha stimulated, luminescence; 100% = TNF-alpha with vehicle only | activation (% of control), % at 5.7 µM | hit rate 43% among 1,200;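 active = activation above the mean of solvent-only control wells plus 3 SD, set per campaign, cut at about 130% in these data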;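 note: TNF-alpha given at a submaximal dose yielding about 80% of full reporter signal; values are well signal over median control so 100% means no change and 0% no light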
STAT3 act STAT1c: activates human STAT3, counter-screen to STAT1 activators. shares compounds with STAT1 activator. U3A cells STAT3-luciferase reporter, IL-6, luminescence; cells lack STAT1; 100 = IL-6 alone, no compound effect. activation (% of control), % at 5.7 µM. hit rate 46% among 1,200;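 active = activation above the solvent-only control well mean plus 3 SD, set per plate batch, cut at about 110% in these data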;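 note: 0% = no luminescence and 100% = median IL-6 plus DMSO wells; higher means more STAT3 reporter activation so hits are non-selective activators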
An asterisk follows results filed as active; · = no result shown. A selection: hits, their analogues and other compounds. The true share with any hit is near 4.9%.

SMILES	STAT3 blocker	STAT3 activator	FLuc act counter	STAT1 inh	STAT1 activator	FLuc inhib CS	STAT1 activ conf	NFkB act	STAT3 act STAT1c
C/C(=N\Nc1nc(N2CCOCC2)nc(N2CCOCC2)n1)c1cccs1	2.9	101.7	1	-1.2	101.0	-1.9	·	·	·
CCCn1c(C)cc(C(=O)COc2ccc(-c3nnco3)cc2)c1C	9.2	99.3	0.9	-23.4	122.3	5.1	·	·	·
CN(C)/C=N/c1nc2nccc(-c3ccccc3)n2n1	3.9	98.0	0.9	-1.7	100.6	6.5	·	·	·
Oc1ccc(N=Nc2n[nH]c(-c3ccccc3)n2)cc1	14.7	87.4	0.4	-81.0	172.2*	58.6*	184.5*	122.1	104.8
Cc1cccc(-n2nnc(C(=O)Nc3ccc(F)cc3)c2N)c1	19.5	85.1	0.9	-74.5	168.2*	7.0	196.0*	129.7	97.1
O=C(N/N=C/c1cn(-c2ccccc2)nc1-c1cc2ccccc2o1)c1c[nH]c2ccccc12	-2.2	107.5	0.7	-93.5	186.6*	34.5	198.7*	134.6*	105.0
COc1cc(C(=O)Nc2cccc(-c3nc4cc(C)ccc4o3)c2)cc(OC)c1OC	-3.7	106.6	0.7	-8.4	107.6	29.3	·	·	·
O=[N+]([O-])c1cccnc1NCCc1ccccc1	0.1	105.1	1	-59.7	151.2*	2.4	163.2*	128.9	116.7*
N#C/C(=C/c1ccc(N2CCOCC2)o1)c1ccc(Br)cc1	-9.6	113.3	1	-16.1	114.7	2.0	·	·	·
COc1ccccc1NC(CC(=O)c1ccccc1)C(=O)OCC(=O)c1ccc(Br)cc1 (stereo not given)	35.3	70.3	1	-56.4	156.2*	-2.7	182.8*	115.8	99.3
CCCCN(CC)C(=S)Nc1ccc2nc(N3CCN(C)CC3)cc(C)c2c1	6.4	94.7	1.1	12.1	88.8	-6.1	·	·	·
O=C(Nc1ccccc1)c1ccc(S(=O)(=O)N2CCOCC2)cc1	10.9	91.8	1.1	3.5	97.2	-5.7	·	·	·
N#C/C(=C\c1ccc(N2CCOCC2)cc1)c1ccccc1	1.2	101.2	0.6	-82.3	173.5*	41.5	225.7*	142.8*	108.5
CCCNC(=O)NC(=O)CSc1cccc(C(F)(F)F)c1	-1.9	106.0	1	-9.4	110.6	-1.1	·	·	·
COc1cc(C(=O)NCCOc2ccc(F)cc2)c(Br)c(OC)c1OC	29.9	80.3	1	8.1	92.7	-4.2	·	·	·
COc1c(C)cccc1C(=O)Nc1ccc(N2CCOCC2)c(Cl)c1	22.0	86.9	0.8	-56.8	152.3*	25.0	198.7*	130.9	105.5
NC(=O)C1=C[C@H](C2CCCCC2)C[C@H](OCc2ccc(CO)cc2)O1	·	·	1	-74.3	171.0*	-3.4	162.9*	141.7*	163.5*
COC(=O)c1c(-c2cccnc2)csc1NC(=O)c1cc(C)on1	-10.6	109.6	0.6	-56.9	152.5*	36.6	202.1*	137.2*	127.5*
CCN(CC)c1ccc(NC(=O)c2ccccc2F)cc1	25.0	81.7	0.5	-69.5	163.5*	46.8	192.3*	123.5	95.7
CC1CCC2=NN(C(=O)c3ccco3)C(O)(C(F)(F)F)C2C1 (stereo not given)	2.4	101.9	1	-9.6	107.3	-1.1	·	·	·
Cc1ccc(/C=[N+](\[O-])c2ccc(N(C)C)cc2)c2nsnc12	23.9	83.2	0.3	-72.0	162.5*	72.1*	199.0*	136.8*	106.5
CCOC(=O)c1sc2nc(-c3ccccc3)ccc2c1N	8.8	91.1	0.2	-74.7	173.8*	82.1*	271.6*	119.2	94.1
CC(C)(C)N=C1NN=C(c2cc3ccccc3o2)CS1	-5.8	100.5	0.6	-76.1	169.3*	39.4	207.2*	129.2	107.0
